Our source for the Ki and EC50 values is ChEMBL document CHEMBL1124115, “Synthesis and biological activity of CCK26-33-related analogues modified in position 31” (J Med Chem, 1988).

Broadly, the pKi is the Ki on a negative log10 scale, so that one unit is a factor of ten. A word on the pEC50: it is the EC50 on a negative log10 scale, so that one unit is a factor of ten. One may read the Ki as a dissociation constant, usually derived from enzyme kinetics or from competition with a known ligand. Higher therefore signals weaker binding.

For one assay, the species on record is Mus musculus. The assay can be described thus: Potency in displacing [3H]propionyl-CCK-8 from mouse brain membranes. Type of assay: functional. In outline:
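Displacement of [3H]propionyl-CCK8 at 0.4 nM (KD = 0.2 nM) from brain tissue. Data are mean ± SEM of three independent experiments, each in triplicate.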

For assay [1], the species on record is Cavia porcellus. Kind of assay: Agonist activity by measuring the ability to stimulate the contraction of the isolated guinea pig ileum. The assay is classed as functional.
The species entered for assay [2] is Cavia porcellus. Kind of assay: Potency in displacing [3H]Boc(Nle28,Nle31)-CCk27-33 from guinea pig pancreatic acini. Type of assay: functional. In outline:
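Radioligand binding on guinea pig pancreatic acini with [3H]Boc(Nle28,Nle31)-CCK27-33 at 0.5 nM (KD = 1 nM). Values are mean ± SEM of three separate experiments, each run in triplicate.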

The species entered for assay [3] is Cavia porcellus. The assay can be described thus: Agonist activity by measuring the effect on amylase secretion from guinea pig acini. Type of assay: functional.
For a further assay, the target named is T1, Cholecystokinin receptor (Mus musculus, UniProt O08786+P56481).
T1 sequence (O08786 whole entry): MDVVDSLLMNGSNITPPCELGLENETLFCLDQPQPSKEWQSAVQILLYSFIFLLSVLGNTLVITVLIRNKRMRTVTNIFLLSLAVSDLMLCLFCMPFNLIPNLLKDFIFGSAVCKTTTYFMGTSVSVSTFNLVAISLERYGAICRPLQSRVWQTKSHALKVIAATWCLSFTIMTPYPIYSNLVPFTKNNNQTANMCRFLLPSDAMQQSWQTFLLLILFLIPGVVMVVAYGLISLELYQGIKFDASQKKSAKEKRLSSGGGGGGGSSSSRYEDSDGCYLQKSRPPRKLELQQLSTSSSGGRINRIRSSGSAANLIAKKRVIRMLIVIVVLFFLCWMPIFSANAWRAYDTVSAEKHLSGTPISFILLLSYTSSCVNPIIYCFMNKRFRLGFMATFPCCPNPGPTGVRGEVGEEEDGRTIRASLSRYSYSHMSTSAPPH
T1 sequence (P56481 whole entry): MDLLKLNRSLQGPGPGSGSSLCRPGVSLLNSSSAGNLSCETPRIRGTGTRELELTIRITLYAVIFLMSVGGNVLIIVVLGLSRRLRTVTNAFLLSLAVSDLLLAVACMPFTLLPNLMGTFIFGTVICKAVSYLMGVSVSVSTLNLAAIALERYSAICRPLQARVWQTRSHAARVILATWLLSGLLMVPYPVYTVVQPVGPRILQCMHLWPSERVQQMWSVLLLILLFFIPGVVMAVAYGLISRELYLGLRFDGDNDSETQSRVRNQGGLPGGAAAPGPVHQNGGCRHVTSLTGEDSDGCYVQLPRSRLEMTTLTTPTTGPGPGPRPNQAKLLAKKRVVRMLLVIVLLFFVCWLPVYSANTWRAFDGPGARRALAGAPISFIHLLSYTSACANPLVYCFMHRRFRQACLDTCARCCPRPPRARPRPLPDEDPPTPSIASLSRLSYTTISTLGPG
Kind of assay: Potency in displacing [3H]propionyl-Cholecystokinin from mouse brain membranes. In outline:
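Competition binding on brain membranes against [³H]propionyl-CCK₈ used at 0.4 nM (K_D = 0.2 nM). Values are mean ± SEM of three separate experiments, each run in triplicate.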

The structures appear in SMILES notation. pEC50, pKi: −log10 of the molar value. Square brackets hold non-standard residues; d marks the D form. Peptide text beside a SMILES is read from it. * marks the point of attachment. sY = N[C@@H](Cc1ccc(OS(=O)(=O)O)cc1)C(=O)O; Nle = CCCC[C@H](N)C(=O)O; Boc = CC(C)(C)OC(=O)* Where only a bound is given, the exact number is not on record here.

On to `CCCC[C@H](NC(=O)[C@H](Cc1ccc(OS(=O)(=O)O)cc1)NC(=O)OC(C)(C)C)C(=O)NCC(=O)N[C@@H](Cc1c[nH]c2ccccc12)C(=O)N[C@@H](C)C(=O)N[C@@H](CC(=O)O)C(=O)N[C@@H](Cc1ccccc1)C(N)=O` (Boc-[sY][Nle]GWADF-NH2), for which the pKi in the assay filed under Mus musculus was 7.85; in the assay filed under Cavia porcellus [2], 5.96. The negative logarithm of the EC50 (pEC50) is 6.96 in the assay listed under Cavia porcellus [1] and 7.60 in the assay listed under Cavia porcellus [3].

As to `CCCC[C@H](NC(=O)[C@H](Cc1ccc(OS(=O)(=O)O)cc1)NC(=O)OC(C)(C)C)C(=O)NCC(=O)N[C@@H](Cc1c[nH]c2ccccc12)C(=O)N[C@@H](CCCC)C(=O)N[C@@H](CC(=O)O)C(=O)N[C@@H](Cc1ccccc1)C(N)=O` (Boc-[sY][Nle]GW[Nle]DF-NH2), the pKi in the assay filed under Mus musculus is 9.89; in the assay listed under Cavia porcellus [2], 8.54. The pEC50 in the assay listed under Cavia porcellus [1] is 9.40; in the assay filed under Cavia porcellus [3], 9.80.

As for `CCCC[C@H](NC(=O)[C@H](Cc1ccc(OS(=O)(=O)O)cc1)NC(=O)OC(C)(C)C)C(=O)NCC(=O)N[C@@H](Cc1c[nH]c2ccccc12)C(=O)N[C@H](CCCN)C(=O)N[C@@H](CC(=O)O)C(=O)N[C@@H](Cc1ccccc1)C(N)=O`, the pKi in the assay filed under Mus musculus is 6.96; in the assay filed under Cavia porcellus [2], 6.41. The results for the pEC50 in the assay listed under Cavia porcellus [1] and in the assay listed under Cavia porcellus [3] were 6.72 and 7.66, respectively.

As for `CSCC[C@H](NC(=O)[C@H](Cc1ccc(OS(=O)(=O)O)cc1)NC(=O)[C@@H](N)CC(=O)O)C(=O)NCC(=O)N[C@@H](Cc1c[nH]c2ccccc12)C(=O)N[C@@H](CCSC)C(=O)N[C@@H](CC(=O)O)C(=O)N[C@@H](Cc1ccccc1)C(N)=O` [SINCALIDE], the negative logarithm of the EC50 (pEC50) in the assay filed under Cavia porcellus [1] was 9.15; in the assay listed under Cavia porcellus [3] it was 9.89. Moreover, in the assay filed under Cavia porcellus [2], the negative-log Ki (pKi) is 8.60. For the same compound, at Cholecystokinin receptor, the inhibitory constant (Ki) worked out at 0.0003 µM.

In the case of `CCCC[C@H](NC(=O)[C@H](Cc1ccc(OS(=O)(=O)O)cc1)NC(=O)OC(C)(C)C)C(=O)NCC(=O)N[C@@H](Cc1c[nH]c2ccccc12)C(=O)N[C@@H](Cc1ccccc1)C(=O)N[C@@H](CC(=O)O)C(=O)N[C@@H](Cc1ccccc1)C(N)=O` (Boc-[sY][Nle]GWFDF-NH2), the pKi in the assay filed under Mus musculus was 8.43; in the assay filed under Cavia porcellus [2] it was 6.66. Besides, the figures for the negative-log EC50 (pEC50) in the assay listed under Cavia porcellus [1] and in the assay listed under Cavia porcellus [3] were 7.96 and 8.47, respectively.

Take `CCCC[C@H](NC(=O)[C@H](Cc1ccc(OS(=O)(=O)O)cc1)NC(=O)OC(C)(C)C)C(=O)NCC(=O)N[C@@H](Cc1c[nH]c2ccccc12)C(=O)N[C@@H](CCC(=O)O)C(=O)N[C@@H](CC(=O)O)C(=O)N[C@@H](Cc1ccccc1)C(N)=O` (Boc-[sY][Nle]GWEDF-NH2): the negative-log Ki (pKi) in the assay listed under Mus musculus and in the assay filed under Cavia porcellus [2] was < 5.00 in each case. Moreover, the pEC50 is < 6.00 in the assay filed under Cavia porcellus [1] and < 5.00 in the assay listed under Cavia porcellus [3].
